This note sets out measurements from ChEMBL document CHEMBL4619819, “Toward the Target: Tilorone, Quinacrine, and Pyronaridine Bind to Ebola Virus Glycoprotein” (ACS Med Chem Lett, 2020).

A short description of assay [1]: Binding affinity to Ebola virus glycoprotein assessed as dissociation constant incubated for 20 to 30 mins by microscale thermophoresis. Details: species or system Ebolavirus; call rule not given here. The gist of the method: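 EBOV glycoprotein amine-labelled with RED-NHS dye, 2.5 nM final in 10 mM MES pH 5.0, 150 mM NaCl, 170 mM sodium malonate pH 5.2, plus 0.05% Tween 20 and 10 mM BME. 16-point 2-fold series from 250 μM to 7.629 nM, 2.5% DMSO final. Incubated 20–30 min. MST run at 20% excitation, high power, 23.0 °C, in quadruplicate. Kd from mass-action fit of Fnorm, with aggregated or outlier traces removed.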
A general note: MST reads how a fluorescent partner responds to local heating, with and without ligand.

Assay [2] has as its system Ebolavirus. The assay is described as follows: Antiviral activity against Ebolavirus infected in human HeLa cells assessed as reduction in viral replication incubated for 48 hrs by luminescence based assay. It counts as functional, organism-based. The conditions noted are these: Orthoebolavirus.

The structures appear in SMILES notation.

On to `COc1ccc2nc3cc(Cl)ccc3c(Nc3cc(CN4CCCC4)c(O)c(CN4CCCC4)c3)c2n1` [PYRONARIDINE], for which the Kd in assay [1] (read-out: Kd) turned out to be 7340 nM. The IC50 in assay [2] was in the range of 820 to 1300 nM.

`NC(=O)c1nc(F)cnc1O` [FAVIPIRAVIR]: the Kd entry in assay [1] is “Not Active”.

Turning to `CCN(CC)CCCC(C)Nc1c2ccc(Cl)cc2nc2ccc(OC)cc12` (centres undefined) [QUINACRINE], in assay [1] (read-out: Kd), the Kd came out at 7550 nM. The IC50 in assay [2] lay within 1050 to 1480 nM.

Regarding `CN(C)CCOc1ccc(/C(=C(/CCCl)c2ccccc2)c2ccccc2)cc1` [TOREMIFENE], the Kd in assay [1] (read-out: Kd) is 24800 nM.

For the molecule `CCN(CC)CCOc1ccc2c(c1)C(=O)c1cc(OCCN(CC)CC)ccc1-2` [TILORONE], the Kd in assay [1] (read-out: Kd) is 731 nM. Further, the IC50 in assay [2] lay within 1140 to 1480 nM.

Take `C[C@H]1[C@H](OC(=O)CCC(=O)O)O[C@@H]2O[C@@]3(C)CC[C@H]4[C@H](C)CC[C@@H]1[C@@]24OO3` [ARTESUNATE]: the Kd entry in assay [1] is “Not Active”.

Usually Kd stands for a measure of binding affinity in units of concentration. The term IC50 denotes the concentration needed to halve the response being measured.
